Measured values reported in ChEMBL document CHEMBL2177039, “Identification of a chemical probe for bromo and extra C-terminal bromodomain inhibition through optimization of a fragment-derived hit” (J Med Chem, 2012).

Assays:
[1] = target: Bromodomain-containing protein 4 (Homo sapiens, UniProt O60885); assay: Inhibition of BRD4 isoform 1 by AlphaScreen assay
Summary of the method: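 His-tagged bromodomain protein preincubated 30 min at room temperature with compound in 50 mM HEPES, 100 mM NaCl, 0.1% BSA, pH 7.4, plus 0.05% CHAPS; biotinylated peptide added for a further 30 min; streptavidin donor and nickel chelate acceptor beads (25 µg/ml each) then added, 60 min in the dark.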

[2] = target: Bromodomain-containing protein 3 (Homo sapiens) (UniProt Q15059); assay: Binding affinity to BRD3 isoform 1 assessed as change in melting temperature at 10 uM by thermal shift assay
[3] = target: Bromodomain-containing protein 2 (Homo sapiens) (UniProt P25440); assay: Binding affinity to BRD2 isoform 2 assessed as change in melting temperature at 10 uM by thermal shift assay
[4] = target: Bromodomain adjacent to zinc finger domain protein 2B (Homo sapiens) (UniProt Q9UIF8); assay: Binding affinity to BAZ2B assessed as change in melting temperature at 10 uM by thermal shift assay
[5] = Oral bioavailability […] in rat at 2 mg/kg; format: ADME, organism-based; conditions: in vivo
[6] = target: Bromodomain testis-specific protein (Homo sapiens) (UniProt Q58F21); assay: Binding affinity to BRDT isoform 1 assessed as change in melting temperature at 10 uM by thermal shift assay
[7] = target: Histone acetyltransferase KAT2B (Homo sapiens) (UniProt Q92831); assay: Binding affinity to PCAF assessed as change in melting temperature at 10 uM by thermal shift assay
[8] = Half life in mouse at 2 mg/kg, sc; format: ADME, organism-based; set-up: dose 2 mg/kg, route subcutaneous; conditions: in vivo
PBMC = assay: Inhibition of LPS-induced IL6 production in human PBMC by ELISA; format: functional, cell-based
Summary of the method: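 Mononuclear cells washed in Ca/Mg-free PBS, then RPMI + 5% FBS; plated at 2E5 cells/well. Compound added at 0.1% DMSO final and preincubated 30 min; stimulated with ultrapure LPS O111:B4 at 0.5 ng/ml final. Supernatants collected after 20 h; cytokines measured by multiplex ELISA.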

[9] = Protein binding in rat plasma; format: ADME, cell-free; conditions: read-out: PPB (converted)
[10] = target: Bromodomain-containing protein 3 (Homo sapiens) (UniProt Q15059); assay: Binding affinity to BRD3 isoform 2 assessed as change in melting temperature at 10 uM by thermal shift assay
CREB-binding protein [11] = target: T1, CREB-binding protein (Homo sapiens, UniProt Q92793); assay: Binding affinity to CREBBP by SPR method
[12] = Cmax in mouse at 2 mg/kg, sc; format: ADME, organism-based; set-up: dose 2 mg/kg, route subcutaneous; conditions: in vivo
[13] = target: Protein polybromo-1 (Homo sapiens) (UniProt Q86U86); assay: Binding affinity to pb1 isoform 5 assessed as change in melting temperature at 10 uM by thermal shift assay
[14] = Drug concentration in rat gut at 1 mg/kg, iv measured 7 hrs post dose; format: ADME, organism-based; set-up: dose 1 mg/kg, route intravenous; conditions: read-out: Drug uptake
[15] = target: Bromodomain-containing protein 2 (Homo sapiens) (UniProt P25440); assay: Binding affinity to BRD2 isoform 1 assessed as change in melting temperature at 10 uM by thermal shift assay
[16] = Tmax in mouse at 2 mg/kg, sc; format: ADME, organism-based; set-up: dose 2 mg/kg, route subcutaneous; conditions: in vivo
[17] = Plasma clearance in rat at 1 mg/kg, iv; format: ADME, organism-based; set-up: dose 1 mg/kg, route intravenous
[18] = Volume of distribution in rat at 1 mg/kg, iv; format: ADME, organism-based; set-up: dose 1 mg/kg, route intravenous; conditions: in vivo
Liver microsomes = assay: Half life in rat liver microsomes; format: ADME, Microsome
CREB-binding protein [19] = target: T1, CREB-binding protein; assay: Binding affinity to CREBBP assessed as change in melting temperature at 10 uM by thermal shift assay
[20] = Half life in rat at 1 mg/kg, iv; format: ADME, organism-based; set-up: dose 1 mg/kg, route intravenous; conditions: in vivo

Chain of Bromodomain-containing protein 3 (Homo sapiens) (Q15059 2-726 limits assumed): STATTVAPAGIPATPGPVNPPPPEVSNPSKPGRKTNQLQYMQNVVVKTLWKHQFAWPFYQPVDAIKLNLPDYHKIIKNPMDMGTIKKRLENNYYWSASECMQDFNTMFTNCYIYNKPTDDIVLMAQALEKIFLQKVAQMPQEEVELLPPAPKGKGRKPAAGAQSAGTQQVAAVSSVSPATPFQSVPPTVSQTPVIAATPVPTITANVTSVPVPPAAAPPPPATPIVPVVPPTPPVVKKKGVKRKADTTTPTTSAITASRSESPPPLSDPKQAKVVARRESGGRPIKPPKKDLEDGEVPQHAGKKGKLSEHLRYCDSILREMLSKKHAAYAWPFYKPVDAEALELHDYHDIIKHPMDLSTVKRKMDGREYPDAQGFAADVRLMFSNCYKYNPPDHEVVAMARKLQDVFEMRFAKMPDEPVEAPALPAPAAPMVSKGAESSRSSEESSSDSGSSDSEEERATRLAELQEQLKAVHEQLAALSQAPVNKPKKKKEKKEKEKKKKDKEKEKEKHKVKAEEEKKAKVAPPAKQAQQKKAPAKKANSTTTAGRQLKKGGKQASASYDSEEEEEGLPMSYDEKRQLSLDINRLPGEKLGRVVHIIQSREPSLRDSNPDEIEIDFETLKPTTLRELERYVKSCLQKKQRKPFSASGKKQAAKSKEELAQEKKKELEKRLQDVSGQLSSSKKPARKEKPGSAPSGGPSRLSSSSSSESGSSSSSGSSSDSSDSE
Chain of Bromodomain-containing protein 2 (Homo sapiens) (P25440 whole entry, looked up, the tested form may be a part, canonical isoform): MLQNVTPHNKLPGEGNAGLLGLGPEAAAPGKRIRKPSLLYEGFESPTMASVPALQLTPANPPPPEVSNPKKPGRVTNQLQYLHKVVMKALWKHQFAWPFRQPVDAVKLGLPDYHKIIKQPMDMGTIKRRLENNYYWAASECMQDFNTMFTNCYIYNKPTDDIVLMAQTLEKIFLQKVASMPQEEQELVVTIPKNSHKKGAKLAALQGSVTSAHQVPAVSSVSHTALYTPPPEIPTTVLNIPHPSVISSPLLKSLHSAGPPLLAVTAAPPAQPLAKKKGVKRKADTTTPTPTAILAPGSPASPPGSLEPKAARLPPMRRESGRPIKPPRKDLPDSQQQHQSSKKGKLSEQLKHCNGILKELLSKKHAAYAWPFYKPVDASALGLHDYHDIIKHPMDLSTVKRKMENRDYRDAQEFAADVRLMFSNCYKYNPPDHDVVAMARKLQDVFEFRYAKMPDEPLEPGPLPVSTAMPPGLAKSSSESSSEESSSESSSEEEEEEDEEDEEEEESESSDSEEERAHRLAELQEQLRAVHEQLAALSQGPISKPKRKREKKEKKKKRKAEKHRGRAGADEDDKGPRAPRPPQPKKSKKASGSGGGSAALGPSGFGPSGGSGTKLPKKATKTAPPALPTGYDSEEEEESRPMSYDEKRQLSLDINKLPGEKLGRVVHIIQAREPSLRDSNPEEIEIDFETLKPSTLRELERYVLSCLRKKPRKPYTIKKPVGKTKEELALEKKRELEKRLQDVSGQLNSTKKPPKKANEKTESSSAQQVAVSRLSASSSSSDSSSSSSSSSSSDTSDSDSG
Chain of Protein polybromo-1 (Homo sapiens) (Q86U86 whole entry, canonical isoform): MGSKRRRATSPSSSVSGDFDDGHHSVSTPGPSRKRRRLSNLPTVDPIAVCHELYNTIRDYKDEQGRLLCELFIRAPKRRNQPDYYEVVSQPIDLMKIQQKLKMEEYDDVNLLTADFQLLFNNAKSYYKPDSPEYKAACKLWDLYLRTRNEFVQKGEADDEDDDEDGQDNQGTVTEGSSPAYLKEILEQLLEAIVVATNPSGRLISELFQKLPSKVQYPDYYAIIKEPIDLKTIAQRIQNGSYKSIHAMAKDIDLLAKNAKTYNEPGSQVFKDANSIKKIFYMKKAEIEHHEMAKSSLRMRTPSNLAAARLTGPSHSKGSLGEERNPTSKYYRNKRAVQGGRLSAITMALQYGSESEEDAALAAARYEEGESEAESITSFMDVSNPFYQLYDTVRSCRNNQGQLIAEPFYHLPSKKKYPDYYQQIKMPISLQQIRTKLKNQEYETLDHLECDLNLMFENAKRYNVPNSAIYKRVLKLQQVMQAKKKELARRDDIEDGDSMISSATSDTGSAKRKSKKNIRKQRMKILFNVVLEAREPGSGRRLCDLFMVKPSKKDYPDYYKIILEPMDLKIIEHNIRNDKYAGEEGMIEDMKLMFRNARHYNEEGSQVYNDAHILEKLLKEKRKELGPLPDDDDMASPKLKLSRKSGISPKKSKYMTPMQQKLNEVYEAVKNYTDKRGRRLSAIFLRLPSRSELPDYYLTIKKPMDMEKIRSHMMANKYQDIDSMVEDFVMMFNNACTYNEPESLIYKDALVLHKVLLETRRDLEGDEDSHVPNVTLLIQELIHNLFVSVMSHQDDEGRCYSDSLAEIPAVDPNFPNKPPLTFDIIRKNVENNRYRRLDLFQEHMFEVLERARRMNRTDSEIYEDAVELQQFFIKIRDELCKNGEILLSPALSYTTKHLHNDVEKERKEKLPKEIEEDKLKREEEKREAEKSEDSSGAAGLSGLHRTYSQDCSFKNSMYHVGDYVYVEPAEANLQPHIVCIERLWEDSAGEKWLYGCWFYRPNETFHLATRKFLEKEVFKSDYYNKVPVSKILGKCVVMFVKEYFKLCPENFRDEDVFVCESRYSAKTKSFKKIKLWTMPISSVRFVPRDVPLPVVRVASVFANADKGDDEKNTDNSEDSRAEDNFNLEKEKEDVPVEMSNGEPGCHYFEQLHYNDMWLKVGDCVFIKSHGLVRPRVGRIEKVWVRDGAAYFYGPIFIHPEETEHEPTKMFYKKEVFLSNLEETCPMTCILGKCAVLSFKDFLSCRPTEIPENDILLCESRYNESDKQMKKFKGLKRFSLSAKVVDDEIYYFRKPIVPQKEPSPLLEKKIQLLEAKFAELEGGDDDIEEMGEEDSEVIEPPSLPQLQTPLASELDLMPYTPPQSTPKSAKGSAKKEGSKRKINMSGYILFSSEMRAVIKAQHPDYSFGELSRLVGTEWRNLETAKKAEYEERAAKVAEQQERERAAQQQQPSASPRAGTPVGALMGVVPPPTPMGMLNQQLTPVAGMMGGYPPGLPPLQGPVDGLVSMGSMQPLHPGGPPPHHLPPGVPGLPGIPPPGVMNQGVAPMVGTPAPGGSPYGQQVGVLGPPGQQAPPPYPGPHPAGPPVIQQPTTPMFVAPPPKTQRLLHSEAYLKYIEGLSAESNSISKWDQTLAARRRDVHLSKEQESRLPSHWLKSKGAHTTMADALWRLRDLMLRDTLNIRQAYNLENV
Chain of Histone acetyltransferase KAT2B (Homo sapiens) (Q92831 whole entry, looked up): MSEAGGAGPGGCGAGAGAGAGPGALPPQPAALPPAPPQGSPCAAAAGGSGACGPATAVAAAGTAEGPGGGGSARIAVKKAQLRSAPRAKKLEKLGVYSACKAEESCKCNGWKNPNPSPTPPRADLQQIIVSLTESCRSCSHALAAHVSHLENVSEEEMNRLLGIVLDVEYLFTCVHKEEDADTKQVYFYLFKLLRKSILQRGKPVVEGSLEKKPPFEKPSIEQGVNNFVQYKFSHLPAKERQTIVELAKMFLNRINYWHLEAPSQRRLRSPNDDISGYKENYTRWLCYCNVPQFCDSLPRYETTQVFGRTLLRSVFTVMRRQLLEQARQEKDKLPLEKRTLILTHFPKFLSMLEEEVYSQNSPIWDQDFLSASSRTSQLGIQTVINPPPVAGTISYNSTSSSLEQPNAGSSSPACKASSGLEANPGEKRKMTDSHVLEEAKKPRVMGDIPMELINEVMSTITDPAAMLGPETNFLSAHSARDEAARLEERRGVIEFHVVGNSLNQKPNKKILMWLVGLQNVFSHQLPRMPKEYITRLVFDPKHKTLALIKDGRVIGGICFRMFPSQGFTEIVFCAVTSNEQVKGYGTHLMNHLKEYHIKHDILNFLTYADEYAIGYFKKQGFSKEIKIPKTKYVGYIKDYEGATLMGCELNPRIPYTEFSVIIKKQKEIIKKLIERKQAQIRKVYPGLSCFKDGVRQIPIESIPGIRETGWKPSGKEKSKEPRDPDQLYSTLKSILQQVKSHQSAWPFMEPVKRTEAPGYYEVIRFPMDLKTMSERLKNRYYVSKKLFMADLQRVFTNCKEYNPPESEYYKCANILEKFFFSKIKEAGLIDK

In the case of `CN1Cc2cc(NS(=O)(=O)c3ccc(C#N)cc3)ccc2NC1=O`, the IC50 [1] is reported as 2300 nM.

With `CN1Cc2cc(NS(=O)(=O)c3ccccc3)ccc2NC1=O` the IC50 [1] was 880 nM.

Work on `COc1ccccc1S(=O)(=O)Nc1ccc2c(c1)CN(C)C(=O)N2` yielded a ΔTm [2] of 5.24 °C, a ΔTm [3] of 5.32 °C and a ΔTm [4] of 0.3 °C. It also gave a bioavailability [5] of 32%, a ΔTm [6] of 2.08 °C and a ΔTm [7] of 0.81 °C. It also gave a half-life [8] of 2 h, an EC50 (PBMC) of 1890 nM and a fraction unbound [9] of 0.31. It also gave a ΔTm [10] of 5.45 °C, a Kd (CREB-binding protein [11]) of 49000 nM and a Cmax [12] of 58 ng/mL. For the same compound, the ΔTm [13] was 0.83 °C, the concentration at 7 h [14] was 62 ng/mL and the ΔTm [15] was 4.61 °C. For the same compound, the Tmax [16] was 1 h, the clearance [17] was 18 mL/min/kg and the Vd [18] was 1 L/kg. For the same compound, the t1/2 (Liver microsomes) was over 2 h, the ΔTm (CREB-binding protein [19]) was 1.7 °C and the half-life [20] was 1 h.

With `CN1Cc2cc(NS(=O)(=O)c3ccccc3F)ccc2NC1=O` the IC50 [1] was 360 nM.

Compound `COc1cccc(S(=O)(=O)Nc2ccc3c(c2)CN(C)C(=O)N3)c1` has an IC50 [1] of 730 nM.

In the case of `CN1Cc2cc(NS(=O)(=O)c3ccccc3C(F)(F)F)ccc2NC1=O`, the IC50 [1] is reported as 470 nM.

Work on `CCNS(=O)(=O)c1ccc2c(c1)CN(C)C(=O)N2` yielded an IC50 [1] of 1900 nM.

`COc1ccc(S(=O)(=O)Nc2ccc3c(c2)CN(C)C(=O)N3)cc1` showed an IC50 [1] of 880 nM.

In the case of `Cc1ccccc1S(=O)(=O)Nc1ccc2c(c1)CN(C)C(=O)N2`, the IC50 [1] is reported as 220 nM.

With `CN1Cc2cc(S(=O)(=O)N3CCCC3)ccc2NC1=O` the IC50 [1] was 4800 nM.

In the case of `Cc1ccc(S(=O)(=O)Nc2ccc3c(c2)CN(C)C(=O)N3)cc1`, the IC50 [1] is reported as 390 nM.

`CN1Cc2cc(NS(=O)(=O)c3ccc(F)cc3Cl)ccc2NC1=O` gave an IC50 [1] of 180 nM.
